Source: ChEMBL document CHEMBL1157570, “Development of potent and selective inhibitors of ecto-5'-nucleotidase based on an anthraquinone scaffold” (J Med Chem, 2010)
pIC50, pKi: −log10 of the molar value.

molecular target: T1, 5'-nucleotidase (Rattus norvegicus, UniProt P21588); experiment: Inhibition of rat ecto-5'-nucleotidase expressed in Sf9 cells by capillary electrophoresis method
T1 sequence (P21588 whole entry): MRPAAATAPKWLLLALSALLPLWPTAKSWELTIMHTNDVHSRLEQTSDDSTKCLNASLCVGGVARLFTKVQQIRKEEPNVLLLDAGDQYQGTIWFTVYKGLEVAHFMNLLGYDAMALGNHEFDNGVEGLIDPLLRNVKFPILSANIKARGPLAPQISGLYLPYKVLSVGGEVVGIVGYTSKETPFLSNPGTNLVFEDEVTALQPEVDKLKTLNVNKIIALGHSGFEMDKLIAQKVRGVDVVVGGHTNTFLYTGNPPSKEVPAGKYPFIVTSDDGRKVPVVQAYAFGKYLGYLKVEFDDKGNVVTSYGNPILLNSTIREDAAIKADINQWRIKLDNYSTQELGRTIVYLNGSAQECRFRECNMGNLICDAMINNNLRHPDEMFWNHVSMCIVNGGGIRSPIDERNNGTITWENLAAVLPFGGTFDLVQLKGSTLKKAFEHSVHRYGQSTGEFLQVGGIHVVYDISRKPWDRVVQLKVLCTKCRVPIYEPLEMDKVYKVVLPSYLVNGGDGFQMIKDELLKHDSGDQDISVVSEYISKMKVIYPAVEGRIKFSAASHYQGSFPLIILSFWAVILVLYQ
Outline: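 Rat eN, GST-fused, made in Sf9 cells and purified on GSH-agarose. 500 μM AMP in Hepes pH 7.4 with Mg2+/Ca2+, 37 °C for 15 min. Adenosine measured by capillary electrophoresis at 260 nm. Inhibitor at 6-8 concentrations spanning about 3 log units. […] Three experiments, each in duplicate.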

| SMILES | pKi |
| --- | --- |
| Nc1ccc(Nc2cc(S(=O)(=O)O)c(N)c3c2C(=O)c2ccccc2C3=O)cc1 | 6.53 |
| Nc1c(S(=O)(=O)O)cc(Nc2ccc(F)cc2)c2c1C(=O)c1ccccc1C2=O | 5.25 |
| Nc1c(S(=O)(=O)O)cc(Nc2ccc3ccccc3c2)c2c1C(=O)c1ccccc1C2=O | 5.83 |
| Cc1ccc2ccccc2c1Nc1cc(S(=O)(=O)O)c(N)c2c1C(=O)c1ccccc1C2=O | 5.56 |
| Nc1ncnc2c1ncn2[C@H]1O[C@@H](COP(=O)(O)CP(=O)(O)O)[C@H](O)[C@@H]1O | 9.06 |
| Nc1c(S(=O)(=O)O)cc(Nc2ccc(O)cc2)c2c1C(=O)c1ccccc1C2=O | 6.21 |
| Nc1cc(Nc2cc(S(=O)(=O)O)c(N)c3c2C(=O)c2ccccc2C3=O)ccc1S(=O)(=O)O | 4.60 |
| Nc1c(S(=O)(=O)O)cc(Nc2ccccc2O)c2c1C(=O)c1ccccc1C2=O | 5.74 |
| Nc1c(S(=O)(=O)O)cc(Nc2ccc(Cl)cc2)c2c1C(=O)c1ccccc1C2=O | 5.32 |
| Nc1c(S(=O)(=O)O)cc(Nc2ccc(Nc3nc(Cl)nc(Nc4cccc(S(=O)(=O)O)c4)n3)c(S(=O)(=O)O)c2)c2c1C(=O)c1ccccc1C2=O [RB 2] | 5.51 |
| Nc1c(S(=O)(=O)O)cc(Nc2cccc3cccc(S(=O)(=O)O)c23)c2c1C(=O)c1ccccc1C2=O | 5.22 |
| Nc1ccc(Nc2cc(S(=O)(=O)O)c(N)c3c2C(=O)c2ccccc2C3=O)cc1S(=O)(=O)O | 5.00 |
| Nc1c(S(=O)(=O)O)cc(Nc2ccc(S(=O)(=O)O)cc2)c2c1C(=O)c1ccccc1C2=O | 5.46 |
| Nc1c(S(=O)(=O)O)cc(Nc2ccc(Oc3ccccc3)cc2)c2c1C(=O)c1ccccc1C2=O | 5.82 |
| Nc1c(S(=O)(=O)O)cc(Nc2cccc3cc(S(=O)(=O)O)ccc23)c2c1C(=O)c1ccccc1C2=O | 4.82 |
| Nc1c(S(=O)(=O)O)cc(Nc2cccc3c(S(=O)(=O)O)cccc23)c2c1C(=O)c1ccccc1C2=O | 4.93 |
| Nc1c(S(=O)(=O)O)cc(NC2CCCCC2)c2c1C(=O)c1ccccc1C2=O | 5.78 |
| Cc1cc(C)c(Nc2cc(S(=O)(=O)O)c(N)c3c2C(=O)c2ccccc2C3=O)c(C)c1N | 4.44 |
| Cc1cccc(Nc2cc(S(=O)(=O)O)c(N)c3c2C(=O)c2ccccc2C3=O)c1 | 4.91 |
| Nc1c(S(=O)(=O)O)cc(Nc2ccc3cc(C(=O)O)ccc3c2)c2c1C(=O)c1ccccc1C2=O | 5.46 |
| Cc1ccc(Nc2cc(S(=O)(=O)O)c(N)c3c2C(=O)c2ccccc2C3=O)cc1 | 3.44 |
| Nc1c(S(=O)(=O)O)cc(Nc2ccccc2C(=O)O)c2c1C(=O)c1ccccc1C2=O | 5.19 |
| Nc1c(S(=O)(=O)O)cc(Nc2cccc3cc4ccccc4cc23)c2c1C(=O)c1ccccc1C2=O | 5.53 |
| Nc1ccccc1Nc1cc(S(=O)(=O)O)c(N)c2c1C(=O)c1ccccc1C2=O | 4.33 |
| Nc1c(S(=O)(=O)O)cc(Nc2ccc(Br)cc2)c2c1C(=O)c1ccccc1C2=O | 4.95 |

molecular target: T2, 5'-nucleotidase (Rattus norvegicus) (UniProt P21588); experiment: Inhibition of rat ecto-5'-nucleotidase expressed in Sf9 cells at 1 mM by capillary electrophoresis method
T2 sequence (whole entry): T1 sequence (P21588 whole entry)
Outline: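 Test agent at 1 mM with 500 μM AMP in 10 mM Hepes pH 7.4, 2 mM MgCl2, 1 mM CaCl2. Incubated 15 min at 37 °C, stopped at 99 °C for 10 min. Adenosine quantified by capillary electrophoresis, UV peak area at 260 nm.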

| SMILES | inhibition [%] |
| --- | --- |
| Cc1ccc(Nc2cc(S(=O)(=O)O)c(N)c3c2C(=O)c2ccccc2C3=O)c(C)c1 | 47 |
| Cc1cccc(Nc2cc(S(=O)(=O)O)c(N)c3c2C(=O)c2ccccc2C3=O)c1C | 39 |
| Nc1c(S(=O)(=O)O)cc(Nc2cccc3ccc(S(=O)(=O)O)cc23)c2c1C(=O)c1ccccc1C2=O | 0 |
| COc1ccc(CCNc2cc(S(=O)(=O)O)c(N)c3c2C(=O)c2ccccc2C3=O)cc1OC | 44 |
| Cc1ccccc1Nc1cc(S(=O)(=O)O)c(N)c2c1C(=O)c1ccccc1C2=O | 33 |
| Nc1c(S(=O)(=O)O)cc(NC2CCCC2)c2c1C(=O)c1ccccc1C2=O | 51 |
| Nc1c(S(=O)(=O)O)cc(Nc2cc3ccccc3c3ccccc23)c2c1C(=O)c1ccccc1C2=O | 58 |
| Cc1ccc(C)c(Nc2cc(S(=O)(=O)O)c(N)c3c2C(=O)c2ccccc2C3=O)c1 | 26 |
| Cc1cc(Nc2ccccc2)c2c(c1N)C(=O)c1ccccc1C2=O | 4 |
| Nc1c(S(=O)(=O)O)cc(NCCc2ccccc2)c2c1C(=O)c1ccccc1C2=O | 53 |
| Nc1c(S(=O)(=O)O)cc(Nc2ccccc2S(=O)(=O)O)c2c1C(=O)c1ccccc1C2=O | 14 |
| Nc1c(S(=O)(=O)O)cc(Nc2ccc(CC(=O)O)cc2)c2c1C(=O)c1ccccc1C2=O | 26 |
| Nc1c(S(=O)(=O)O)cc(Nc2ccc(C(=O)O)cc2)c2c1C(=O)c1ccccc1C2=O | 34 |
| Nc1c(S(=O)(=O)O)cc(NCCc2ccc(Cl)cc2)c2c1C(=O)c1ccccc1C2=O | 62 |
| Nc1c(S(=O)(=O)O)cc(Nc2cc(Cl)ccc2C(=O)O)c2c1C(=O)c1ccccc1C2=O | 27 |
| Nc1c(S(=O)(=O)O)cc(NCc2ccccc2)c2c1C(=O)c1ccccc1C2=O | 43 |
| Nc1c(S(=O)(=O)O)cc(Nc2cccc(C(=O)O)c2)c2c1C(=O)c1ccccc1C2=O | 26 |
| CC(C)Nc1cc(S(=O)(=O)O)c(N)c2c1C(=O)c1ccccc1C2=O | 15 |
| Nc1cccc(Nc2cc(S(=O)(=O)O)c(N)c3c2C(=O)c2ccccc2C3=O)c1 | 31 |
| Nc1c(S(=O)(=O)O)cc(Nc2ccc(Br)cc2C(=O)O)c2c1C(=O)c1ccccc1C2=O | 56 |
| Nc1cc(Nc2cc(S(=O)(=O)O)c(N)c3c2C(=O)c2ccccc2C3=O)cc(C(=O)O)c1 | 44 |
| COc1ccccc1Nc1cc(S(=O)(=O)O)c(N)c2c1C(=O)c1ccccc1C2=O | 9 |
| CCOc1ccc(Nc2cc(S(=O)(=O)O)c(N)c3c2C(=O)c2ccccc2C3=O)cc1 | 31 |
| CCOP(=O)(Cc1ccc(Nc2cc(S(=O)(=O)O)c(N)c3c2C(=O)c2ccccc2C3=O)cc1)OCC | 28 |
| CCOc1ccccc1Nc1cc(S(=O)(=O)O)c(N)c2c1C(=O)c1ccccc1C2=O | 56 |
| Nc1c(S(=O)(=O)O)cc(Nc2ccc(Nc3ccccc3)cc2)c2c1C(=O)c1ccccc1C2=O | 37 |
| Nc1c(S(=O)(=O)O)cc(Nc2ccc(Cl)cc2C(=O)O)c2c1C(=O)c1ccccc1C2=O | 52 |
| Nc1c(S(=O)(=O)O)cc(Nc2cc(F)ccc2C(=O)O)c2c1C(=O)c1ccccc1C2=O | 60 |
| Nc1ccccc1Nc1cc(S(=O)(=O)O)c(N)c2c1C(=O)c1ccccc1C2=O | 47 |

molecular target: T3, Ectonucleoside triphosphate diphosphohydrolase 1 (Homo sapiens, UniProt P49961); experiment: Inhibition of human NTPdase1 by capillary electrophoresis method
T3 sequence (P49961 whole entry): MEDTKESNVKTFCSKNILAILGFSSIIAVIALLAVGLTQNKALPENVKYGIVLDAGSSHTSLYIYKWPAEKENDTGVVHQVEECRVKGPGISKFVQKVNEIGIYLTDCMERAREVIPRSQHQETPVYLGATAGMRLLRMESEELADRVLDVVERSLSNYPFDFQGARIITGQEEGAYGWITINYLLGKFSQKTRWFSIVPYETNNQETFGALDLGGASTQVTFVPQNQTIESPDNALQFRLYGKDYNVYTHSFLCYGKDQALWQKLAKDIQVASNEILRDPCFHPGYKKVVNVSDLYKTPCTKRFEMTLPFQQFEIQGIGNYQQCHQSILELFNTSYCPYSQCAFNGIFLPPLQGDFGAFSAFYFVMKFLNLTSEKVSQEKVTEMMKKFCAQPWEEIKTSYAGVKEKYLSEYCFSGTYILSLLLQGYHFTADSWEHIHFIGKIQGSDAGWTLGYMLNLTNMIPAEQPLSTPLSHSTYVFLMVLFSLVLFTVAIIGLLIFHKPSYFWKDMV
Outline: (§1)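 Membrane preparations containing human NTPDase1, 2 or 3. Inhibitor added in water or 1% DMSO. Incubated 10 min at 37 °C, stopped at 99 °C for 5 min. Diluted with 20 μM UMP as internal standard, then analysed by capillary electrophoresis. Triplicates in two experiments.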

| SMILES | pKi |
| --- | --- |
| Nc1c(S(=O)(=O)O)cc(Nc2ccc(O)cc2)c2c1C(=O)c1ccccc1C2=O | 4.97 |

molecular target: T4, Ectonucleoside triphosphate diphosphohydrolase 2 (Homo sapiens, UniProt Q9Y5L3); experiment: Inhibition of human NTPdase2 by capillary electrophoresis method; outline: as §1
T4 sequence (Q9Y5L3 whole entry): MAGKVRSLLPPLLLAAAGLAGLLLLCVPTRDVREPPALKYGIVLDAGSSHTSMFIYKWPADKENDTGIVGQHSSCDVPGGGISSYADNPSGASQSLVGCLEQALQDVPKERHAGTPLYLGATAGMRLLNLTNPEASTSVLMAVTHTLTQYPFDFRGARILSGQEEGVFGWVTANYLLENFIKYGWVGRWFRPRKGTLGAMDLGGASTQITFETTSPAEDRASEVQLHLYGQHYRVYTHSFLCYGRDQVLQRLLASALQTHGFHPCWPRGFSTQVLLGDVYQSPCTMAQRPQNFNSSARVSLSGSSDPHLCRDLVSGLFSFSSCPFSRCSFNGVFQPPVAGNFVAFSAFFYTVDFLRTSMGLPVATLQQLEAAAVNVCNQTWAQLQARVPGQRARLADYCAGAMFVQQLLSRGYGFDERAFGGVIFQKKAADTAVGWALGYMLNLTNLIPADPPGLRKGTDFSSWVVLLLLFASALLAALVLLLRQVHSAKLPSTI

| SMILES | pKi |
| --- | --- |
| Nc1c(S(=O)(=O)O)cc(Nc2ccc(O)cc2)c2c1C(=O)c1ccccc1C2=O | < 3.70 |

molecular target: P2Y purinoceptor 2 (Homo sapiens, UniProt P41231); experiment: Antagonist activity at human P2Y2 receptor expressed in astrocytoma cells assessed as inhibition of intracellular calcium mobilization; format: functional, cell-based
Outline: (§2)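 Astrocytoma cells stably expressing the receptor, loaded with Fura-2 AM. Cells preincubated with test agent for at least 20 min, then challenged with 1 μM UTP (P2Y2), 3 μM UTP (P2Y4) or 3 μM UDP (P2Y6). Ca2+ fluorescence read at ex 320/em 520 nm. Full curves (7-8 concentrations over 3 log units) run when inhibition exceeded 40% at 10 μM. Three experiments, each in triplicate.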

P2Y purinoceptor 2, sequence (P41231 whole entry): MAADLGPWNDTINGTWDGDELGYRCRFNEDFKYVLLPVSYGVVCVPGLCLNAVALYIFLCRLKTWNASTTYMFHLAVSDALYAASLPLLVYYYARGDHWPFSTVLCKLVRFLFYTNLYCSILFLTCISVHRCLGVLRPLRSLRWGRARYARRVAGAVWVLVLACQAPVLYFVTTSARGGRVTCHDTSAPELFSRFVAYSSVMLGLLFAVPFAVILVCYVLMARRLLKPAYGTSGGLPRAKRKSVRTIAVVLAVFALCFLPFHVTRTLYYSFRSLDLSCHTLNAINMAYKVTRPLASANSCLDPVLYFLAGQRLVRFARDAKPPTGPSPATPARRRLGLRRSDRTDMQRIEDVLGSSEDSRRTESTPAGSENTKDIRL

| SMILES | pIC50 |
| --- | --- |
| Nc1c(S(=O)(=O)O)cc(Nc2ccc(O)cc2)c2c1C(=O)c1ccccc1C2=O | 5.33 |

molecular target: P2Y purinoceptor 4 (Homo sapiens, UniProt P51582); experiment: Antagonist activity at human P2Y4 receptor expressed in astrocytoma cells assessed as inhibition of intracellular calcium mobilization; format: functional, cell-based; outline: as §2
Sequence (P51582 whole entry): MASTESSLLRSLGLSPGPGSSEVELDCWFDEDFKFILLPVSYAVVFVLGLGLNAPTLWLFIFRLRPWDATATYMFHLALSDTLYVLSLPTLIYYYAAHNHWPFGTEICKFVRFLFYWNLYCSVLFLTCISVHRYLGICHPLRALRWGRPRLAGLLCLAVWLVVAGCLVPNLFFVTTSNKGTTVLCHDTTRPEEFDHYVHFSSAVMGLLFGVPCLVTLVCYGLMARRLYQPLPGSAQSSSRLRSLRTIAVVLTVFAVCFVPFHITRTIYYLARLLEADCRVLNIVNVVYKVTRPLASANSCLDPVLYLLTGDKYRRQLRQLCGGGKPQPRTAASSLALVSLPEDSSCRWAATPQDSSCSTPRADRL

| SMILES | pIC50 |
| --- | --- |
| Nc1c(S(=O)(=O)O)cc(Nc2ccc(O)cc2)c2c1C(=O)c1ccccc1C2=O | 5.63 |
| Nc1c(S(=O)(=O)O)cc(Nc2ccc(Nc3nc(Cl)nc(Nc4cccc(S(=O)(=O)O)c4)n3)c(S(=O)(=O)O)c2)c2c1C(=O)c1ccccc1C2=O [RB 2] | 5.01 |

molecular target: P2Y purinoceptor 6 (Rattus norvegicus, UniProt Q63371); experiment: Antagonist activity at rat P2Y6 receptor expressed in astrocytoma cells assessed as inhibition of intracellular calcium mobilization; format: functional, cell-based; outline: as §2
Sequence (Q63371 whole entry): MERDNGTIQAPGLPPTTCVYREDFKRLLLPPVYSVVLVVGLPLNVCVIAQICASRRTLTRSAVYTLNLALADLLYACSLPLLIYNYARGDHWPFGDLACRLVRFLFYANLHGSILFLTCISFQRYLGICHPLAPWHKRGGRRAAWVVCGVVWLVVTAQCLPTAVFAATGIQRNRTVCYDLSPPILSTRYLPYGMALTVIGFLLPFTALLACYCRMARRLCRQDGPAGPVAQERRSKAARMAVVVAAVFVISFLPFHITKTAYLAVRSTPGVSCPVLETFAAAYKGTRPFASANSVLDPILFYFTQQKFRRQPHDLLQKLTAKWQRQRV

| SMILES | pIC50 |
| --- | --- |
| Nc1c(S(=O)(=O)O)cc(Nc2ccc(O)cc2)c2c1C(=O)c1ccccc1C2=O | 5.28 |
